# Screens deposited in PubChem by Johns Hopkins Ion Channel Center.
# Sampled rows, rich in hits. Any-hit rate of the full collection: about 3%.
# TRPC4 inh = TRPC4 (mouse) channel inhibition | Q9QUQ5 | hit rate 0.39% among 300,000 | AID 2247 | HEK293 TRPC4beta/mu-opioid, DAMGO-evoked Fluo4 calcium flux; stronger effect = lower value | B-score at 10 µM;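 active means B-score over 3 SD under the library average, no early fluorescence shift, positive overall ratio signal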
#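 material = TRPC4beta/mu-opioid receptor HEK293 cell line | probe or stimulus = sequential submaximal and maximal DAMGO stimulation | compound dosing = one concentration per compound | measured by = Fluo4 Ca2+ flux fluorescence | evaluation = integrated fluorescence ratio relative to baseline, converted to per-well B score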
# Kir21 inh = blocks the mouse Kir2.1 inward-rectifier potassium channel | AID 1672 | HEK293-Kir2.1, FluxOR thallium flux fluorescence; stronger effect = lower value | hit rate 0.85% among 310,000 | P35561 | B-score at 10 µM;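 active means fluorescence ratio B-score at or below minus 3 SD of library scores, with starting-brightness B-score within 2 SD, cut at about -4.2 in these data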;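 further: channel flux triggered by added potassium and thallium sulfate stimulus; B-score of peak minus minimum fluorescence over baseline after thallium stimulus; more negative B-score means stronger Kir2.1 block with less thallium influx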
# TRPC4 agonist = opens the mouse TRPC4 cation channel; HEK293 TRPC4beta/mu-opioid, Fluo4 calcium fluorescence; stronger effect = higher value; B-score at 10 µM; hit rate 0.49% among 310,000; AID 2237;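 active means B-score above 5 SD of library B-scores, and initial fluorescence ratio not above library mean plus 5 SD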;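 further: positive B-score marks a calcium rise read as TRPC4 activation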
#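 Test system: HEK293 cells stably co-expressing mouse TRPC4beta and mu-opioid receptor | Schedule: Fluo4 dye loading 45 min at room temperature, 110 s recording | Measured by: Kinetic Fluo4 calcium fluorescence, 5 s baseline at 1 Hz | Evaluation: B score of integrated ratio | Controls: Buffer (low) and maximal DAMGO (high)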
# TRPC6 inhibitor = inhibitors of mouse TRPC6 channel; Q61143; HEK293-TRPC6, membrane potential dye, ACh-evoked depolarization; stronger effect = lower value; B-score at 10 µM; hit rate 1.1% among 310,000;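 active means B-score under library mean minus 3 SD, initial fluorescence not abnormally high, positive integrated signal ratio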;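 further: B-score derived from integrated fluorescence ratio over the kinetic read; more negative B-score means stronger inhibition of depolarization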
# Target sequence (Q61143 whole entry, looked up): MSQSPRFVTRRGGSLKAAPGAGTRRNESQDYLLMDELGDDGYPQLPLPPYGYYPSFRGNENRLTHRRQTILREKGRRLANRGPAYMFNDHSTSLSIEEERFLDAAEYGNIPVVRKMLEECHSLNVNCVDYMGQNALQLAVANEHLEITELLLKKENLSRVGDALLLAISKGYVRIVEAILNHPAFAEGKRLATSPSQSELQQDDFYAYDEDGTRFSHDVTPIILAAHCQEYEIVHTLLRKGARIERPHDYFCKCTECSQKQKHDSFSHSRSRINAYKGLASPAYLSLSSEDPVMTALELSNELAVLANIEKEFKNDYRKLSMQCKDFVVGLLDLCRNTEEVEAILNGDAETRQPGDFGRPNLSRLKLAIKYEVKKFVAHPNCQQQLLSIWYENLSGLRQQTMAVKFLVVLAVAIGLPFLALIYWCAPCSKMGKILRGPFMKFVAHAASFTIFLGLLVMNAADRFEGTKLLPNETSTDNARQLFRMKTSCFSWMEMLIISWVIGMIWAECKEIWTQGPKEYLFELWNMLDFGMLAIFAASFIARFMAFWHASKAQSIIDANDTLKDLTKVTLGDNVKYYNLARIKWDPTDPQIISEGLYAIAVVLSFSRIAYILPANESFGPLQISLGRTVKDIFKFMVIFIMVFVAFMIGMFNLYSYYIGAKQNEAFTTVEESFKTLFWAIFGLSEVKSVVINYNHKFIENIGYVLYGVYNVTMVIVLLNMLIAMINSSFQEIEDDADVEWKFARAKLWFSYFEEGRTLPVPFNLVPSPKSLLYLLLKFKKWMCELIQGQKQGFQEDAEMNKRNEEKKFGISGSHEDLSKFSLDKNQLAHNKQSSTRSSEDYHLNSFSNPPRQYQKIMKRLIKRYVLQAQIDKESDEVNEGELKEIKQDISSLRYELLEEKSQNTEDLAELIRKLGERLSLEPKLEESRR
# TRPC6 activator = activates the mouse TRPC6 cation channel; Q61143; HEK293-TRPC6 membrane potential dye fluorescence; stronger effect = higher value; B-score at 10 µM; hit rate 0.13% among 310,000;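 active means B-score of the integrated fluorescence ratio above library mean plus 3 SD, and starting fluorescence ratio within library mean plus 5 SD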;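 further: higher score means more depolarization so channel activation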
# TRPC4 potent = allosterically enhances the mouse TRPC4 cation channel; Q9QUQ5; B-score at 10 µM; hit rate 0.42% among 310,000; AID 2227; HEK293 TRPC4beta/mu-opioid, DAMGO EC20, Fluo-4 Ca2+ flux; stronger effect = higher value;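 active means B-score of calcium response area above 5 SD of library B-scores, with initial fluorescence ratio within 5 SD of library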;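 further: B-score of integrated fluorescence ratio over time as area under calcium response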
# TRPC4 sel inh 2 = second selectivity test of TRPC6 inhibitors: effect on mouse TRPC4 | shares compounds with TRPC6 inhibitor | HEK293 TRPC4/MOR, membrane potential dye fluorescence; channel activated by saturating DAMGO dose | inhibition, % at 10 µM | hit rate 42% among 920;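 active means compounds whose fluorescence signal differed from control wells by over 3 SD, either direction, in both duplicate plates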
# TRPC4 spec = tests whether TRPC6 inhibitors also affect mouse TRPC4 | shares compounds with TRPC6 inhibitor | HEK293 TRPC4/mu-opioid, membrane potential fluorescence | activity change, negative = inhibition, % at 10 µM | hit rate 61% among 920;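 active means rise or fall in signal beyond 3 SD of buffer-only wells in both replicate plates, either sign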;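 further: integrated kinetic ratio of fluorescence range over baseline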
# HEK293 MPD ctr 2-1 = parental HEK293 nonspecific activity of TRPC6 inhibitors, second screen | parental HEK293 membrane potential dye fluorescence; maximal acetylcholine challenge after compound addition | hit rate 31% among 920 | shares compounds with TRPC6 inhibitor | signal change vs control, % at 10 µM;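 active means membrane potential signal moving either way by over 3 SD of the maximum-effect control, in both duplicate plates, meaning non-specific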
# HEK293 MPD ctr-1 = counter-screen for TRPC6 inhibitors: effect in parental HEK293 cells. shares compounds with TRPC6 inhibitor. parental HEK293 membrane potential dye fluorescence. membrane potential signal change, % at 10 µM. hit rate 60% among 920. AID 2780;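 active means membrane potential signal shifting up or down by more than 3 SD of buffer-only wells, on both duplicate plates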
# HEK293 MPD ctr-2 = counter-screen for TRPC6 modulators: effect in parental HEK293 cells; shares compounds with TRPC6 inhibitor; membrane potential dye fluorescence; membrane potential signal change, % at 10 µM; AID 488924; hit rate 51% among 2,400;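 active means membrane potential signal moves up or down beyond 5 SD from buffer-only wells, on both duplicate plates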
# HEK293 MPD ctr 2-2 = parental HEK293 nonspecific activity of TRPC6 modulators, second screen; shares compounds with TRPC6 inhibitor; membrane potential dye fluorescence; after compound, maximal acetylcholine stimulation; inhibition, % at 10 µM; hit rate 14% among 2,400;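 active means membrane potential signal drops by more than 5 SD from the mean control signal, in both duplicate plates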;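 further: plate controls were acetylcholine ECmax control wells for no effect and buffer only wells for full effect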
# TRPC4 ctr mod = mouse TRPC4 off-target activity of TRPC6 modulators | percent change from control (negative = decrease, positive = increase), % at 10 µM | HEK293 TRPC4/mu-opioid, membrane potential fluorescence | shares compounds with TRPC6 inhibitor | hit rate 69% among 2,400;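 active means membrane potential signal moved up or down beyond 5 SD of buffer control wells, in both duplicate plates, actives on both sides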;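 further: plate controls were assay buffer wells for no effect and DAMGO maximal-effect wells for full effect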
# TRPC4 ctr inh 2 = second selectivity test of TRPC6 modulators against mouse TRPC4 | shares compounds with TRPC6 inhibitor | HEK293 TRPC4/mu-opioid, membrane potential dye fluorescence; stimulated with maximal-effect DAMGO | inhibition, % at 10 µM | AID 488928 | hit rate 55% among 2,400;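 active means drop in membrane potential signal beyond 5 SD of the control wells in both duplicate plates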;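 further: TRPC4 counter screen for TRPC6 hits run under conditions tuned for TRPC6 not TRPC4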
# TRPC6 inh conf = confirmation of mouse TRPC6 inhibitors. shares compounds with TRPC6 inhibitor. HEK293-TRPC6, membrane potential dye, ACh-evoked depolarization. inhibition, % at 10 µM. hit rate 43% among 3,300. AID 488960;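 active means fluorescence ratio falls more than 5 SD below the full-stimulation control mean, in both duplicate runs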;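 further: integrated fluorescence ratio of peak minus minimum over baseline after agonist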
# TRPC6 act conf = confirmation of mouse TRPC6 activators; shares compounds with TRPC6 inhibitor; HEK293-TRPC6 membrane potential dye fluorescence, FDSS; activation, % at 10 µM; hit rate 11% among 2,800; AID 488961;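 active means ratio signal rise beyond 5 SD above unstimulated control wells' mean, seen in both duplicate runs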;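 further: plate controls were buffer EC0 wells for no effect and acetylcholine ECmax response for full effect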
# The depositor's hits bear a star; i = inactive; · = no result given.
SMILES,TRPC4 inh,Kir21 inh,TRPC4 agonist,TRPC6 inhibitor,TRPC6 activator,TRPC4 potent,HEK293 MPD ctr-2,HEK293 MPD ctr 2-2,TRPC4 ctr mod,TRPC4 ctr inh 2,TRPC6 inh conf,TRPC6 act conf,others
O=C1c2ccccc2C(=O)N1CCCc1nc(-c2ccccn2)no1,i,-0.7,i,-5*,i,i,i,i,i,i,i,i,
COC(=O)C1CN(C(=O)COc2cccc(C)c2C)c2ccccc2O1 (stereo not drawn),i,-0.51,i,-6*,i,i,98%*,i,14%*,i,i,i,
CC(=O)c1c(C)[nH]c(C2=NNC(=NC(C)(C)C)SC2)c1C,i,-0.76,i,i,i,i,·,·,·,·,·,·,
COc1ccc(S(=O)(=O)N2CCN3CCCC3C2)cc1 (stereo not drawn),i,-0.86,i,i,i,i,·,·,·,·,·,·,
O=C(NC1CCCCC1)C1CCCN1S(=O)(=O)c1ccc(F)cc1 (stereo not drawn),i,0.5,i,-8.1*,i,i,·,·,·,·,i,i,TRPC4 sel inh 2=i;TRPC4 spec=i;HEK293 MPD ctr 2-1=i;HEK293 MPD ctr-1=i
COc1cccc(N2CCc3c(C)nc4ccc(Cl)cc4c32)c1,i,-14*,i,-6.2*,i,i,i,58%*,i,88%*,62%*,i,
COc1ccccc1N1CCN(CCN(C(=O)C2CCCCC2)c2ccccn2)CC1,i,-0.89,i,i,i,i,·,·,·,·,·,·,
O=C(CN1CCCC1)N1c2ccccc2Sc2ccc(Cl)cc21,i,-0.25,i,-5.5*,i,i,96%*,i,14%*,47%*,60%*,·,
Cc1cccc2sc(N(CCCN(C)C)C(=O)c3ccc(Cl)s3)nc12,i,-5.4*,i,-6.6*,i,i,·,·,·,·,67%*,i,TRPC4 sel inh 2=42%*;TRPC4 spec=-14%*;HEK293 MPD ctr 2-1=i;HEK293 MPD ctr-1=i
COc1cccc(CN2C(=O)CCC2(C)C(=O)NCCc2ccc(OC)c(OC)c2)c1 (stereo not drawn),i,-1.4,i,i,i,i,·,·,·,·,·,·,
O=C(c1ccc(O)cc1)c1ccc(O)cc1O,i,1,i,i,i,i,·,·,·,·,·,·,
CNCc1c(OCc2ccccc2F)ccc2ccccc12,i,-2.2,i,i,i,i,·,·,·,·,·,·,
